Measured values: ChEMBL document CHEMBL3045755, “Specific and differential inhibition of very-long-chain fatty acid elongases from Arabidopsis thaliana by different herbicides” (Proc Natl Acad Sci U S A, 2004)
Calls of active or inactive are those of the source.

What was measured:
Saccharomyces cerevisiae = test: Growth inhibition of Saccharomyces cerevisiae INVSc1 at 100 uM after 18 to 20 hr; type: organism-based; settings: in vivo
In short: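 Yeast strains expressing the active elongases were induced in raffinose/galactose medium with herbicide at 100 μM for the 18–20 h incubation. Growth was followed by optical density and compared with cultures lacking inhibitor.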

Arabidopsis thaliana = test: Herbicidal activity against Arabidopsis thaliana assessed as apperance of fiddle head phenotype; type: functional, organism-based
[1] = target: T1, 3-ketoacyl-CoA synthase 20 (Arabidopsis thaliana) (UniProt Q9FG87); test: Inhibition of Arbidopsis thaliana C-terminal His-tagged At5g43760 expressed in Saccharomyces cerevisiae INVSc1 at 100 uM after 18 to 20 hr by GC/MS analysis
T1 sequence (whole entry): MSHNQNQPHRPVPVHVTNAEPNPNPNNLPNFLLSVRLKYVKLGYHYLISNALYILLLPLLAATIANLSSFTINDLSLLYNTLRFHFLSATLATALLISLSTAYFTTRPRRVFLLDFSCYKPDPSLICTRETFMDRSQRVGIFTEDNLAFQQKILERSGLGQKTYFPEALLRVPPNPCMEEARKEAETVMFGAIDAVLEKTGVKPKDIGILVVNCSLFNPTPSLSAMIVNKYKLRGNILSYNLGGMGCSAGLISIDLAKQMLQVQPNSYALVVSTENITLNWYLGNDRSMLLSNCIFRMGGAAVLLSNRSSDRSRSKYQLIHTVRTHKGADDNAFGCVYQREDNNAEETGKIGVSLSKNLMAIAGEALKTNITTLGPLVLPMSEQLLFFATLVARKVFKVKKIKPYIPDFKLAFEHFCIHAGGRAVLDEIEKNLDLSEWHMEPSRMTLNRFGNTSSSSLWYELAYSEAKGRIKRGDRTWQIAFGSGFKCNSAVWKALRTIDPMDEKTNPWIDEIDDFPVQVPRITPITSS
In short: (§1)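 pYES2 galactose-inducible constructs in INVSc1, grown at 28°C in uracil-dropout minimal medium with 2% glucose. Log-phase cells were induced in 1% raffinose/2% galactose with herbicide at final 100 μM, in 50-ml culture for 18–20 h, then freeze-dried. FAMEs were made in 1 M methanolic HCl/5% dimethoxypropane at 80°C for 1 h under N2 and run on GC/MS. VLCFA profile was compared with herbicide-free elongase-expressing cells.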

[2] = target: T2, 3-ketoacyl-CoA synthase 2 (Arabidopsis thaliana) (UniProt Q5XEP9); test: Inhibition of Arbidopsis thaliana C-terminal His-tagged At1g04220 expressed in Saccharomyces cerevisiae INVSc1 at 100 uM after 18 to 20 hr by GC/MS analysis; in short: as §1
T2 sequence (whole entry): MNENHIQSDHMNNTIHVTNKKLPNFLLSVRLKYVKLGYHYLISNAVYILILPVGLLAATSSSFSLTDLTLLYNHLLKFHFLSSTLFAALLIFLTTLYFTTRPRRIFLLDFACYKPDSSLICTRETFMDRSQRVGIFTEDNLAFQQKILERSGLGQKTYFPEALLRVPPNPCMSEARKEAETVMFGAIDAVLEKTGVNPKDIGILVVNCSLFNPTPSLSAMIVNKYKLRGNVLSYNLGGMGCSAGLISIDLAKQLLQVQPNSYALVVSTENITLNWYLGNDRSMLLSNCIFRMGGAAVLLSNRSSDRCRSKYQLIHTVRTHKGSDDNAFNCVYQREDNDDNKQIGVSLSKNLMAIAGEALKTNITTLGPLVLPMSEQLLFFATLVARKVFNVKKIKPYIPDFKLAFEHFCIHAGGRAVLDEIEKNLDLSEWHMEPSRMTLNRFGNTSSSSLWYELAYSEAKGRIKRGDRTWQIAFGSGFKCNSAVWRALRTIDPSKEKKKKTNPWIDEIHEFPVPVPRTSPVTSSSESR

[3] = target: T3, 3-ketoacyl-CoA synthase 5 (Arabidopsis thaliana) (UniProt Q9C6L5); test: Inhibition of Arbidopsis thaliana C-terminal His-tagged CER60 expressed in Saccharomyces cerevisiae INVSc1 at 100 uM after 18 to 20 hr by GC/MS analysis; in short: as §1
T3 sequence (whole entry): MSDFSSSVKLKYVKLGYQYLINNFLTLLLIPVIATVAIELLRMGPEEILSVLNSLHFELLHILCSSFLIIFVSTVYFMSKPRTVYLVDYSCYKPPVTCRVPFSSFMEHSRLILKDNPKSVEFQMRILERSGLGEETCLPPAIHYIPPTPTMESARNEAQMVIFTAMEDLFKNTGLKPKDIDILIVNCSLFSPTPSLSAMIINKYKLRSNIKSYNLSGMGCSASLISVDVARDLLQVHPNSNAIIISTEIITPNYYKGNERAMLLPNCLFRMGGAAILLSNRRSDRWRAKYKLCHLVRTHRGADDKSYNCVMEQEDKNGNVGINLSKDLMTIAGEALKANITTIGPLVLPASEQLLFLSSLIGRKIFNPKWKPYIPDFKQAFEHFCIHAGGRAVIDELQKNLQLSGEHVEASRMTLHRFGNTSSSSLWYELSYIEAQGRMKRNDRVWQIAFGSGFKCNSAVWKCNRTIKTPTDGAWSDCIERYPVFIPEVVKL

[4] = target: T4, 3-ketoacyl-CoA synthase 17 (Arabidopsis thaliana) (UniProt O65677); test: Inhibition of Arbidopsis thaliana C-terminal His-tagged KCS2 expressed in Saccharomyces cerevisiae INVSc1 at 100 uM after 18 to 20 hr by GC/MS analysis; in short: as §1
T4 sequence (whole entry): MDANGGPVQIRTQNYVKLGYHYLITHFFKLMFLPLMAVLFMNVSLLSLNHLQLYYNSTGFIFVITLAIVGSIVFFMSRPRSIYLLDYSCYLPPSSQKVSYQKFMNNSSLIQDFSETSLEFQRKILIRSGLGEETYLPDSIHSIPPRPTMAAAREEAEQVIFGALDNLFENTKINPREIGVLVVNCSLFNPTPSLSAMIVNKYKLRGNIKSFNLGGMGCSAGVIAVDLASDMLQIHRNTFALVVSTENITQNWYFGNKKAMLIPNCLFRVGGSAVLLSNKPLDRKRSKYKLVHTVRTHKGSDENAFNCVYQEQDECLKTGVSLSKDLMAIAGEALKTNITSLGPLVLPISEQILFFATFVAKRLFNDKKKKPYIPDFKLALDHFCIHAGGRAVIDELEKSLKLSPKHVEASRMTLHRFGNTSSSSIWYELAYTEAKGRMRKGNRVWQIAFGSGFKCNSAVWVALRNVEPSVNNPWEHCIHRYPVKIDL

[5] = target: T5, 3-ketoacyl-CoA synthase 1 (Arabidopsis thaliana) (UniProt Q9MAM3); test: Inhibition of Arbidopsis thaliana C-terminal His-tagged KCS1 expressed in Saccharomyces cerevisiae INVSc1 at 100 uM after 18 to 20 hr by GC/MS analysis; in short: as §1
T5 sequence (whole entry): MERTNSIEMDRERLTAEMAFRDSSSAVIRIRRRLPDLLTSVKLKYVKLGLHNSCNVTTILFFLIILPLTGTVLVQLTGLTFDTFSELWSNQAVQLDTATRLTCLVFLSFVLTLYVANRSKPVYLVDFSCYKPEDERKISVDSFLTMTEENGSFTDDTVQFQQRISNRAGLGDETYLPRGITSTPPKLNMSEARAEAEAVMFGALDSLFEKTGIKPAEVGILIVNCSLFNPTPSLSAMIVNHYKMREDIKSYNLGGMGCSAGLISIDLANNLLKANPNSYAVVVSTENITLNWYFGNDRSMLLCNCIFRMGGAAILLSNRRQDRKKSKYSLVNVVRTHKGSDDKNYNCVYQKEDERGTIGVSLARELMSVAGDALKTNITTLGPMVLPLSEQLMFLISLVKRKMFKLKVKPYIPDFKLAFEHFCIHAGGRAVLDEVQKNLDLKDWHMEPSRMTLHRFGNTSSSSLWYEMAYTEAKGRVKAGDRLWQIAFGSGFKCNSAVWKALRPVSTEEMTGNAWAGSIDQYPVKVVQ

[6] = target: T6, 3-ketoacyl-CoA synthase 18 (Arabidopsis thaliana) (UniProt Q38860); test: Inhibition of Arbidopsis thaliana C-terminal His-tagged FAE1 expressed in Saccharomyces cerevisiae INVSc1 at 100 uM after 18 to 20 hr by GC/MS analysis; in short: as §1
T6 sequence (whole entry): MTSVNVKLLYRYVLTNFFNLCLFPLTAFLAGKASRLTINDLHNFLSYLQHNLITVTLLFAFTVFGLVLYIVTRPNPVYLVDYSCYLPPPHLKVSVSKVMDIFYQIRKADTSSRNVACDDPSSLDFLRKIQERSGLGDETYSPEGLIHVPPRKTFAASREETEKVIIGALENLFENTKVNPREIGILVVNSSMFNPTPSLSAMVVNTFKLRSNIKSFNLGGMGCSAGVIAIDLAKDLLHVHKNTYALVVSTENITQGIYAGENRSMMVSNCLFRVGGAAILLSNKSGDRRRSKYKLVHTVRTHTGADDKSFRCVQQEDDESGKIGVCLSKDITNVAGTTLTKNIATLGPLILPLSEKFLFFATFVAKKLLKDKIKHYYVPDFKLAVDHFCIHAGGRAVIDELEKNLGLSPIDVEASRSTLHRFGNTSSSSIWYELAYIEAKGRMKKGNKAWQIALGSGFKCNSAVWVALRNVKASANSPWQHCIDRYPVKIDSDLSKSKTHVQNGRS

CCN(CC)C(=O)n1cnc(S(=O)(=O)c2c(C)cc(C)cc2C)n1 [CAFENSTROLE]
active: Activity (Arabidopsis thaliana) | inhibition [1] | inhibition [2] | inhibition [3] | inhibition [4] | inhibition [5] | inhibition [6]
Non-toxic: Activity (Saccharomyces cerevisiae)

CCN(C(=O)n1nnn(-c2ccccc2Cl)c1=O)C1CCCCC1 [FENTRAZAMIDE]
Non-toxic: Activity (Saccharomyces cerevisiae)
active: Activity (Arabidopsis thaliana) | inhibition [1] | inhibition [4] | inhibition [5]
inactive: inhibition [2] | inhibition [3] | inhibition [6]

CCc1cccc(CC)c1N(COC)C(=O)CCl [ALACHLOR]
inactive: Activity (Arabidopsis thaliana) | inhibition [2] | inhibition [6]
Non-toxic: Activity (Saccharomyces cerevisiae)
active: inhibition [1] | inhibition [3] | inhibition [4] | inhibition [5]

CCOC1Oc2ccc(OS(C)(=O)=O)cc2C1(C)C (configuration not stated) [ETHOFUMESATE]
inactive: inhibition [1] | inhibition [2] | inhibition [3] | inhibition [4] | inhibition [5] | inhibition [6]
active: Activity (Arabidopsis thaliana)
Non-toxic: Activity (Saccharomyces cerevisiae)

CN(C)C(=O)C(c1ccccc1)c1ccccc1 [DIPHENAMIDE]
inactive: Activity (Arabidopsis thaliana) | inhibition [1] | inhibition [2] | inhibition [3] | inhibition [4] | inhibition [5] | inhibition [6]
Non-toxic: Activity (Saccharomyces cerevisiae)

CCS(=O)(=O)Oc1ccc2c(c1)C(C)(C)CO2 [BENFURESATE]
active: Activity (Arabidopsis thaliana)
Non-toxic: Activity (Saccharomyces cerevisiae)
inactive: inhibition [1] | inhibition [2] | inhibition [3] | inhibition [4] | inhibition [5] | inhibition [6]

CCN(CC)C(=O)C(C)Oc1cccc2ccccc12 (configuration not stated) [NAPROPAMIDE]
Non-toxic: Activity (Saccharomyces cerevisiae)
inactive: Activity (Arabidopsis thaliana) | inhibition [1] | inhibition [2] | inhibition [3] | inhibition [4] | inhibition [5] | inhibition [6]

CC(C)N(C(=O)COc1nnc(C(F)(F)F)s1)c1ccc(F)cc1 [FLUFENACET]
active: Activity (Arabidopsis thaliana) | inhibition [1] | inhibition [2] | inhibition [3] | inhibition [4] | inhibition [5] | inhibition [6]
Non-toxic: Activity (Saccharomyces cerevisiae)

CC(C)N(C(=O)SCC(Cl)=C(Cl)Cl)C(C)C [TRIALLATE]
Non-toxic: Activity (Saccharomyces cerevisiae)
active: inhibition [3]
inactive: Activity (Arabidopsis thaliana) | inhibition [1] | inhibition [2] | inhibition [4] | inhibition [5] | inhibition [6]
